Data set [1] addresses T1, recombinant T. b. brucei CTPS (Trypanosoma brucei brucei, UniProt Q4GZ95).
T1 sequence (Q4GZ95 1-589): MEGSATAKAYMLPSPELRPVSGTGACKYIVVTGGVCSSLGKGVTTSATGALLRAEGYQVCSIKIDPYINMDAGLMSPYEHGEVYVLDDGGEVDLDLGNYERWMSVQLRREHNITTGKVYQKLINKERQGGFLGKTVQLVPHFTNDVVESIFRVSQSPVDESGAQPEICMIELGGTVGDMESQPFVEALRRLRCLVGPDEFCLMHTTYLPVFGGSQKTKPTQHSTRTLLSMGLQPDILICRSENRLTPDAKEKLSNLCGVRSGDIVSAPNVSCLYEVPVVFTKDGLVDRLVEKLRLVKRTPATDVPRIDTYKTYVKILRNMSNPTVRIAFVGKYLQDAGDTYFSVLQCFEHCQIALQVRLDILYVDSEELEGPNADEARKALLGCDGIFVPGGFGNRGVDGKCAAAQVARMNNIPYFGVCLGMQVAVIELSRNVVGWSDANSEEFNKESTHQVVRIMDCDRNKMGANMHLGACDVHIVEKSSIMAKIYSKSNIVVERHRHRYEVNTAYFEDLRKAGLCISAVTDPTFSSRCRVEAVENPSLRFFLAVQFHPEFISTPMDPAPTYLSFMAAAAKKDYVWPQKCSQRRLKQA
Description: CTPS enzyme assay. The data set is classed as biochemical. The method, boiled down: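 Recombinant T. b. brucei CTPS measured by coupled spectrophotometric assay with pyruvate kinase/lactate dehydrogenase. Enzyme pre-incubated with varied test-compound concentrations at room temperature, then added to reaction mix; A341 decrease monitored; IC50.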

In data set [2] the test system is HeLa cells. Description: In vitro toxicity assay for HeLa mammalian cells. The settings on record: read-out: HeLa EC50. The data set is classed as cell-based, human. The method, boiled down: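 Alamar Blue assay on HeLa cells grown in DMEM with 10% FCS and 2 mM L-glutamine. Cells plated at 3 × 10^5 cells mL−1 and exposed to serially diluted test compound for 16 h before Alamar Blue addition. Fluorescence read at ex 544/em 590 nm; EC50 derived from the dose-response.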

Data set [3] deals with bloodstream form T. b. brucei (strain 427). Description: In vitro toxicity assay for T. b. brucei. The data set is classed as cell-based. The settings on record: for EC50: read-out: T. b. brucei EC50, strain 427, 48 h + 24 h Alamar Blue. A general note: Alamar Blue is a resazurin reagent that responds to reducing activity.
Data set [4] has as its target T1, recombinant T. b. brucei CTPS. The settings on record: 3-Br versus 3-Cl (Acivicin); cited from earlier work.
Data set [5] has as its system bloodstream form T. b. brucei (strain 427). As to conditions: 3-Br versus 3-Cl (Acivicin); cited from earlier work.
Data set [6] deals with HeLa cells. The settings on record: 3-Br versus 3-Cl (Acivicin); cited from earlier work.
Setting [7] is: 16 hours incubation before Alamar Blue.

Broadly, the IC50 is the concentration at which inhibition is half-maximal. In general, EC50 refers to the concentration that produces a half-maximal response.

Where a name gives a salt, the structure may show the parent alone. Read-outs that look alike come from different tables or passages of the source. Where only a bound is given, the exact number is not on record here.

With `N[C@H](C(=O)O)[C@H]1CC(Cl)=NN1Cc1ccccc1` (relative stereo) [Compound 7a, (S*)-2-amino-2-((R*)-1-benzyl-3-chloro-4,5-dihydro-1H-pyrazol-5-yl)acetic acid hydrochloride], the IC50 in data set [1] is over 500 µM. In addition, the EC50 with HeLa cells [2] (Homo sapiens, HeLa, 16 h) was over 500 µM.
As for `N[C@H](C(=O)O)[C@@H]1CC(Cl)=NN1Cc1ccccc1` (relative stereo) [Compound 7b, (S*)-2-amino-2-((S*)-1-benzyl-3-chloro-4,5-dihydro-1H-pyrazol-5-yl)acetic acid hydrochloride], in data set [1], the IC50 is over 500 µM. Moreover, in the data set with HeLa cells [2] (Homo sapiens, HeLa, 16 h), the EC50 was over 500 µM.
Regarding `CCN1N=C(Cl)C[C@@H]1[C@H](N)C(=O)O.Cl` (relative stereo) [Compound 8a, (S*)-2-amino-2-((R*)-3-chloro-1-ethyl-4,5-dihydro-1H-pyrazol-5-yl)acetic acid hydrochloride], in data set [1], the IC50 is 0.1 ± 0.004 µM and the “inhibitory activity against CTPS, in words” value (“inhibitory activity” below) is “sub-micromolar inhibition”. In addition, in data set [1] (relative to Acivicin), the “times more potent than Acivicin as a CTPS inhibitor” value is recorded as “about three times more potent”. For the same compound, the EC50 with HeLa cells [2] (Homo sapiens, HeLa, 16 h) was over 500 µM. The “S.I. selectivity index (EC50 HeLa/EC50 T. b. brucei)” value (“S.I. selectivity index” for short) in data set [3] was over 5. Besides, the “increase of trypanocidal activity upon conversion into the methyl ester (times)” value in data set [3] (methyl ester versus free amino acid) is reported as “about 9”.
Turning to `CCN1N=C(Cl)C[C@H]1[C@H](N)C(=O)O` (relative stereo) [Compound 8b, (S*)-2-amino-2-((S*)-3-chloro-1-ethyl-4,5-dihydro-1H-pyrazol-5-yl)acetic acid hydrochloride], the IC50 in data set [1] is over 500 µM. In the data set with HeLa cells [2] (Homo sapiens, HeLa, 16 h), the EC50 is over 500 µM.
In the case of `COC(=O)[C@@H](N)[C@@H]1CC(Br)=NO1` [1-COOMe], the EC50 in the data set on HeLa cells [2] (setting [7]) stood at 12.5 ± 1.6 µM; in data set [3], 2.1 ± 0.5 µM.
For `Cl.NCCN1N=C(Cl)CC1C(N)C(=O)O` (centres unmarked) [9a,b, 2-amino-2-(1-(2-aminoethyl)-3-chloro-4,5-dihydro-1H-pyrazol-5-yl)acetic acid monohydrochloride], in data set [1], the IC50 was determined as 0.125 ± 0.002 µM and the “inhibitory activity” value is reported as “sub-micromolar inhibition”. In addition, the “times more potent than Acivicin as a CTPS inhibitor” value in data set [1] (relative to Acivicin) is recorded as “about three times more potent”. Besides, the EC50 in the data set with HeLa cells [2] (Homo sapiens, HeLa, 16 h) is over 500 µM.
Regarding `N[C@H](C(=O)O)[C@@H]1CC(Cl)=NO1` [Acivicin, reference compound], the EC50 with HeLa cells [2] (Homo sapiens, HeLa, 16 h) is 16.3 µM. Also, the “S.I. selectivity index” value in data set [3] is recorded as 36.
Regarding `COC(=O)[C@@H](N)[C@@H]1CC(Cl)=NO1` [Acivicin-COOMe], the figures for the EC50 (in the data set on HeLa cells [2] (setting [7]); in data set [3]) were 41.9 ± 3.1 µM and 22.4 ± 1.3 µM, respectively.
With `N[C@H](C(=O)O)[C@@H]1CC(Br)=NO1` [Compound 1, Br-Acivicin], the “increase of the inhibitory potency against CTPS” value in data set [4] is on record as “three fold”. Also, the “times more potent than Acivicin as a CTPS inhibitor” value in data set [1] (relative to Acivicin) is 3. Also, the EC50 stood at 15.1 ± 1.2 µM in the data set with HeLa cells [2] (setting [7]) and 0.038 ± 0.013 µM in data set [3]. Also, the “times more efficacious than Acivicin as an anti-trypanosomal agent” value in data set [3] (relative to Acivicin) turned out to be 12. Also, the “increase in the in vitro anti-trypanosomal activity” value in data set [5] was “twelve-fold”. For the same compound, the “toxicity against mammalian cells” value with HeLa cells [6] was “unaffected”.
As to `COC1=NO[C@H]([C@H](N)C(=O)O)C1` [Compound 2, (S)-2-amino-2-((S)-3-methoxy-4,5-dihydroisoxazol-5-yl)acetic acid], in data set [1], the IC50 is over 500 µM. For the same compound, the EC50 with HeLa cells [2] (Homo sapiens, HeLa, 16 h) is over 500 µM. Moreover, the “S.I. selectivity index” value in data set [3] is listed as over 5.
On to `CN(C)C1=NO[C@H]([C@H](N)C(=O)O)C1` [Compound 3, (S)-2-amino-2-((S)-3-(dimethylamino)-4,5-dihydroisoxazol-5-yl)acetic acid], for which, in data set [1], the IC50 is over 500 µM and the “inhibitory activity” value was “complete loss of the inhibitory potency”. Further, the EC50 with HeLa cells [2] (Homo sapiens, HeLa, 16 h) was over 500 µM. Further, in data set [3], the “S.I. selectivity index” value was over 5.
Consider `O=C(O)CC1CC(Br)=NO1` (centres unmarked) [Compound 4, 2-(3-bromo-4,5-dihydroisoxazol-5-yl)acetic acid], for which, in data set [1], the IC50 is over 500 µM and the “inhibitory activity” value is “inactive”. The EC50 in the data set with HeLa cells [2] (Homo sapiens, HeLa, 16 h) was over 500 µM. Besides, the “S.I. selectivity index” value in data set [3] was over 5.
For the compound `CC(C)(C)OC(=O)N[C@H](C(=O)O)[C@@H]1CC(Br)=NO1` [Compound 5], in data set [1] (relative to Br-Acivicin), the “CTPS inhibitory potency relative to Br-Acivicin” value was “twice more potent”. The results for the EC50 (with HeLa cells [2] (setting [7]); in data set [3]) were 4.6 ± 0.5 µM and 3.4 ± 0.4 µM, respectively.
Take `O=C(N[C@H](C(=O)O)[C@@H]1CC(Br)=NO1)OCc1ccccc1` [Compound 6, (S)-(benzyloxycarbonylamino)-2-((S)-3-bromo-4,5-dihydro-isoxazol-5-yl)acetic acid]: the IC50 in data set [1] was determined as 1.74 ± 0.4 µM. In addition, in data set [1] (relative to Acivicin), the “times weaker than Acivicin as a CTPS inhibitor” value was found to be 5. Also, the “times weaker than Br-Acivicin as a CTPS inhibitor” value in data set [1] (relative to Br-Acivicin) worked out at 17. In the data set on HeLa cells [2] (Homo sapiens, HeLa, 16 h), the EC50 was 410 ± 39 µM.

The record behind these values is PMC3744939 (ChemMedChem, 2012).
